According to ChEMBL document CHEMBL3227953, “Potential antitumor agents. 30. Mutagenic activity of some 9-anilinoacridines: relationships between structure, mutagenic potential, and antileukemic activity” (J Med Chem, 1979):

Columns and labels:
[1] = test system: Salmonella typhimurium; test: Mutagenic activity in Salmonella typhimurium TA1537 assessed as mutation frequency at 10^4 times D50 after 1 hr; assay type: toxicity, organism-based; settings: salmonella enterica subsp. enterica serovar typhimurium
Method in brief: (§1)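 Overnight L-broth culture (0.5 mL) exposed to drug (from 50% ethanol) in 10 mL L broth, 37 °C shaking, 1 h; concentration range from non-toxic to clearly toxic. Cells spun, resuspended in saline, plated in triplicate on minimal plates (1 mM histidine, biotin) and, diluted 1 in 10^4, on L-broth plates; 37 °C, 2 days. D50 interpolated from log % survival vs dose; mutation frequency = 100(MT − MC)/S50, background-corrected.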

[2] = Toxicity in Salmonella typhimurium TA1537 assessed as growth inhibition after 1 hr; assay type: organism-based; settings: salmonella enterica subsp. enterica serovar typhimurium, read-out: D50
Method in brief: (§2)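 Overnight shaken L-broth culture from frozen stock. 0.5 mL culture in L broth (10 mL total) with a range of drug concentrations, from nontoxic to clearly toxic, in 50% ethanol. Shaken at 37 °C for 1 h, centrifuged, resuspended in saline, diluted 1 in 10^4, plated in triplicate on L-broth plates, 37 °C, 2 days. Survival = 100Nt/Nc vs untreated. D50 from linear fit of log survival vs dose.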

[3] = Toxicity in Salmonella typhimurium TA100 assessed as growth inhibition after 1 hr; assay type: organism-based; settings: salmonella enterica subsp. enterica serovar typhimurium, read-out: D50; method in brief: as §2
[4] = test system: Salmonella typhimurium; test: Mutagenic activity in Salmonella typhimurium TA100 assessed as mutation frequency at 10^4 times D50 after 1 hr; assay type: toxicity, organism-based; settings: salmonella enterica subsp. enterica serovar typhimurium; method in brief: as §1
[5] = test system: Salmonella typhimurium; test: Mutagenic activity in Salmonella typhimurium TA98 assessed as mutation frequency at 10^4 times D50 after 1 hr; assay type: toxicity, organism-based; settings: salmonella enterica subsp. enterica serovar typhimurium; method in brief: as §1
[6] = Toxicity in Salmonella typhimurium TA98 assessed as growth inhibition after 1 hr; assay type: organism-based; settings: salmonella enterica subsp. enterica serovar typhimurium, read-out: D50; method in brief: as §2

SMILES | log(M50) [1] | GI50 at 1 h [2] | M50 [1] | GI50 at 1 h [3] | M50 [4] | M50 [5] | GI50 at 1 h [6]
CCS(=O)(=O)Nc1ccc(Nc2c3ccccc3nc3cc(NC(C)=O)ccc23)cc1.CS(=O)(=O)O | 0 | 221 µM |  |  |  |  | 
CCCCCS(=O)(=O)Nc1ccc(Nc2c3ccccc3nc3cc(NC(C)=O)ccc23)cc1.CS(=O)(=O)O | -0.1 | 17.7 µM |  |  |  |  | 
COc1cccc2c1C(=O)c1c(O)c3c(c(O)c1C2=O)C[C@@](O)(C(=O)CO)C[C@@H]3O[C@H]1C[C@H](N)[C@H](O)[C@H](C)O1 [DOXORUBICIN] | 0 | 16.3 µM | 0% | 11.3 µM | 0.5% | 14% | 6.1 µM
CCCS(=O)(=O)Nc1ccc(Nc2c3ccccc3nc3ccccc23)c(OC)c1.CS(=O)(=O)O | -0.7 | 77.6 µM |  |  |  |  | 
CCS(=O)(=O)Nc1ccc(Nc2c3ccccc3nc3ccccc23)cc1.Cl | 2 | 81.6 µM |  |  |  |  | 
CCCNc1ccc(Nc2c3ccccc3nc3ccccc23)cc1.Cl | 1.67 | 98.9 µM |  |  |  |  | 
CCCCCCS(=O)(=O)Nc1ccc(Nc2c3ccccc3nc3cc(NC(C)=O)ccc23)cc1.CS(=O)(=O)O | 0 | 3.1 µM |  |  |  |  | 
Br.CNc1ccc(Nc2c3ccccc3nc3ccccc23)cc1 | 2.05 | 82 µM |  |  |  |  | 
CCNc1ccc(Nc2c3ccccc3nc3ccccc23)cc1.Cl | 1.88 | 100 µM |  |  |  |  | 
CS(=O)(=O)Nc1ccc(Nc2c3ccccc3nc3ccccc23)cc1.Cl | 2.1 | 110 µM | 127% | 194 µM | 0% | 0% | 180 µM
COc1cc(NS(C)(=O)=O)ccc1Nc1c2ccccc2nc2c(C(N)=O)cccc12.Cl | -0.7 | 698 µM |  |  |  |  | 
CCCCS(=O)(=O)Nc1ccc(Nc2c3ccccc3nc3ccccc23)c(OC)c1.CS(=O)(=O)O | 0 | 69.7 µM |  |  |  |  | 
CCCCS(=O)(=O)Nc1ccc(Nc2c3ccccc3nc3cc(NC(C)=O)ccc23)cc1.CS(=O)(=O)O | -0.3 | 148 µM |  |  |  |  | 
CCCCCCNc1ccc(Nc2c3ccccc3nc3ccccc23)cc1.Cl | -1 | 4.4 µM |  |  |  |  | 
CCCCCS(=O)(=O)Nc1ccc(Nc2c3ccccc3nc3ccccc23)cc1.Cl | 0.6 | 15.6 µM |  |  |  |  | 
CCCCCCS(=O)(=O)Nc1ccc(Nc2c3ccccc3nc3ccccc23)c(OC)c1.CS(=O)(=O)O | 0 | 15.3 µM |  |  |  |  | 
CCS(=O)(=O)Nc1ccc(Nc2c3ccccc3nc3c(C(N)=O)cccc23)c(OC)c1.Cl | 0.18 | 467 µM |  |  |  |  | 
CCCCCS(=O)(=O)Nc1ccc(Nc2c3ccccc3nc3ccccc23)c(OC)c1.CS(=O)(=O)O | 0 | 21.1 µM |  |  |  |  | 
CCCCS(=O)(=O)Nc1ccc(Nc2c3ccccc3nc3c(C(N)=O)cccc23)c(OC)c1.Cl | 0 | 330 µM |  |  |  |  | 
CCCCCS(=O)(=O)Nc1ccc(Nc2c3ccccc3nc3c(C(N)=O)cccc23)c(OC)c1.Cl | 0 | 466 µM |  |  |  |  | 
CCCCNc1ccc(Nc2c3ccccc3nc3ccccc23)cc1.Cl | 1 | 9.8 µM |  |  |  |  | 
CCCCS(=O)(=O)Nc1ccc(Nc2c3ccccc3nc3ccccc23)cc1.Cl | 0.78 | 49.3 µM |  |  |  |  | 
COc1cccc2c1C(=O)c1c(O)c3c(c(O)c1C2=O)C[C@@](O)(C(C)=O)C[C@@H]3O[C@H]1C[C@H](N)[C@H](O)[C@H](C)O1 [DAUNORUBICIN] | 0 | 7.4 µM | 0% | 11.1 µM | 4.5% | 20% | 13.1 µM
CC(=O)Nc1ccc2c(Nc3ccc(NS(C)(=O)=O)cc3)c3ccccc3nc2c1.CS(=O)(=O)O | -0.22 | 282 µM |  |  |  |  | 
CCCS(=O)(=O)Nc1ccc(Nc2c3ccccc3nc3ccccc23)cc1.Cl | 1.67 | 50.1 µM |  |  |  |  | 
CCCS(=O)(=O)Nc1ccc(Nc2c3ccccc3nc3cc(NC(C)=O)ccc23)cc1.CS(=O)(=O)O | 0 | 114 µM |  |  |  |  | 
CCS(=O)(=O)Nc1ccc(Nc2c3ccccc3nc3ccccc23)c(OC)c1.CS(=O)(=O)O | -0.3 | 93.2 µM |  |  |  |  | 
CCCCCCS(=O)(=O)Nc1ccc(Nc2c3ccccc3nc3ccccc23)cc1.Cl | 0.3 | 9.4 µM |  |  |  |  | 
CCCS(=O)(=O)Nc1ccc(Nc2c3ccccc3nc3c(C(N)=O)cccc23)c(OC)c1.Cl | 0 | 642 µM |  |  |  |  | 
